Calls of active or inactive are those of the source. The rule behind the calls is not given here. Where a SMILES comes first, the peptide text is derived from it. Bridges are numbered along the chain shown (N, C = ends). Triazole bridges read from a SMILES are 1,4-linked. [ ]: non-standard residue; d: D form. The star is where a group is joined. NH(β-GlcNAc) = CC(=O)N[C@@H]1[C@@H](O)[C@H](O)[C@@H](CO)O[C@H]1N*; Dap(N3) = [N-]=[N+]=NC[C@H](N)C(=O)O; Sec = N[C@@H](C[SeH])C(=O)O; Pra = C#CC[C@H](N)C(=O)O
Legend:
[1] = target: T1, Tumor necrosis factor ligand superfamily member 11 (Homo sapiens, UniProt O14788); assay: (§1) Binding affinity to recombinant human sRANKL expressed in Escherichia coli by SPR assay
T1 sequence (O14788 whole entry): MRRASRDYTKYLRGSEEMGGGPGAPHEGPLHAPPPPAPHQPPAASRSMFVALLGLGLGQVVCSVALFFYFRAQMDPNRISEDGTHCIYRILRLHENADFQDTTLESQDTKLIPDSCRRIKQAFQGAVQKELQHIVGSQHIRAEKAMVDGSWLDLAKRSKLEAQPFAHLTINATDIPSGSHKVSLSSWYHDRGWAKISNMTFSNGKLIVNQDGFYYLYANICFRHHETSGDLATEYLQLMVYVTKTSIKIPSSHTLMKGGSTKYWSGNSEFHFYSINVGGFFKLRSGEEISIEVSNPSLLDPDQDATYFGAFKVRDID
Method in brief: (§2)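 SPR at 25 °C with recombinant sRANKL immobilized on a CM5 dextran chip at about 3500 RU. Surfaces regenerated between cycles with Gly-HCl at pH 2.5. kon, koff and Kd taken from kinetic fitting of the sensorgrams.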

[2] = Drug metabolism assessed as alpha-chymotrypsin (unknown origin)-mediated compound degradation by measuring parent compound remaining after 8 hrs by HPLC analysis; type: ADME; details: human, read-out: Stability
Method in brief: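 Peptide exposed to α-chymotrypsin; percent residual peptide tracked by HPLC. Mean ± SEM of duplicate independent experiments.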

[3] = target: T2, Tumor necrosis factor ligand superfamily member 11 (Homo sapiens) (UniProt O14788); assay: Binding affinity to recombinant human sRANKL expressed in Escherichia coli assessed as dissociation constant by SPR assay; method in brief: as §2
T2 sequence (whole entry): T1 sequence (O14788 whole entry)

[4] = target: T2, Tumor necrosis factor ligand superfamily member 11 (Homo sapiens); assay: Binding affinity to recombinant human sRANKL expressed in Escherichia coli assessed as association constant by SPR assay; method in brief: as §2
[5] = test system: BMMC; assay: Cytotoxicity against C57BL/6 mouse BMMC up to 100 uM after 48 hrs by CCK8 assay; type: cell-based
Method in brief: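 BMMCs seeded at 1×10^5/mL and grown 24 h, then exposed to peptide at 0, 12.5, 25.0, 50.0 or 100.0 µM for 48 h. CCK-8 solution added for 2 h and absorbance read at 450 nm.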

[6] = test system: BMMC; assay: Inhibition of RANKL/mCSF-induced osteoclast differentiation in C57BL/6 mouse BMMC assessed as reduction in TRAP-positive multinucleated cells at 30 uM by microscopic method relative to control; type: functional; details: C57BL/6, BMMC
[7] = test system: Mus musculus; assay: Inhibition of ovariectomy-induced trabecular bone loss in C57BL/6 mouse distal femur bone at 20 mg/kg/day, ip after 6 weeks by H and E staining based microscopic method; type: functional, organism-based
Method in brief: (§3)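 Female C57BL/6 mice, 6 weeks old, ovariectomized, six per group; 20.0 mg/kg i.p. daily in saline, or saline, for 6 weeks. Femurs fixed in 4 % paraformaldehyde for 4 days and decalcified in 10% EDTA for 2 weeks. 4 µm paraffin sections of the metaphysis stained with H&E (trabecular area) or TRAP (osteoclasts counted).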

[8] = target: T2, Tumor necrosis factor ligand superfamily member 11 (Homo sapiens); assay: as §1; method in brief: as §2
[9] = test system: Mus musculus; assay: Inhibition of ovariectomy-induced trabecular bone loss in C57BL/6 mouse assessed as reduction in TRAP-positive multinucleated cells in distal femur bone at 20 mg/kg/day, ip after 6 weeks by microscopic method; type: functional, organism-based; method in brief: as §3
[10] = test system: Mus musculus; assay: Inhibition of ovariectomy-induced trabecular bone loss in C57BL/6 mouse distal femur bone assessed as increase in bone surface area expressed per unit total volume at 20 mg/kg/day, ip after 6 weeks by micro-CT analysis; type: functional, organism-based
Method in brief: (§4)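 Female C57BL/6 mice, 6 weeks old, ovariectomized, six per group; 20.0 mg/kg i.p. daily in saline, or saline vehicle, for 6 weeks. Femurs then scanned by micro-CT for BMD, Tb.N and BS/TV, with 2D/3D reconstruction.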

[11] = test system: Mus musculus; assay: Inhibition of osteoclastogenesis in ovariectomized C57BL/6 mouse assessed as decrease in serum TNFalpha level at 20 mg/kg/day, ip after 6 weeks by ELISA; type: functional, organism-based
Method in brief: (§5)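 Female C57BL/6 mice, 6 weeks old, ovariectomized; six per group (sham, OVX with saline, OVX with peptide). Peptide given at 20.0 mg/kg i.p. daily in saline for 6 weeks. Blood centrifuged and serum stored at -80 °C; IL-6, TRAcp5B, CTX-1 and TNF-α measured by ELISA kits.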

[12] = test system: Mus musculus; assay: Inhibition of osteoclastogenesis in ovariectomized C57BL/6 mouse assessed as decrease in serum IL-6 level at 20 mg/kg/day, ip after 6 weeks by ELISA; type: functional, organism-based; method in brief: as §5
[13] = test system: BMMC; assay: Inhibition of RANKL/mCSF-induced osteoclast differentiation in C57BL/6 mouse BMMC assessed as reduction in TRAP-positive multinucleated cells by microscopic method; type: functional, cell-based; details: for IC50: C57BL/6, BMMC
[14] = test system: Mus musculus; assay: Inhibition of ovariectomy-induced trabecular bone loss in C57BL/6 mouse distal femur bone assessed as increase in bone volume expressed per unit total volume at 20 mg/kg/day, ip after 6 weeks by micro-CT analysis; type: functional, organism-based; method in brief: as §4
[15] = test system: Mus musculus; assay: Inhibition of ovariectomy-induced trabecular bone loss in C57BL/6 mouse distal femur bone assessed as increase in bone mineral density at 20 mg/kg/day, ip after 6 weeks by micro-CT analysis; type: functional, organism-based; method in brief: as §4
[16] = test system: Mus musculus; assay: Inhibition of osteoclastogenesis in ovariectomized C57BL/6 mouse assessed as decrease in serum TRAcp5B level at 20 mg/kg/day, ip after 6 weeks by ELISA; type: functional, organism-based; method in brief: as §5
[17] = test system: Mus musculus; assay: Inhibition of ovariectomy-induced trabecular bone loss in C57BL/6 mouse distal femur bone assessed as increase in trabecular number at 20 mg/kg/day, ip after 6 weeks by micro-CT analysis; type: functional, organism-based; method in brief: as §4
[18] = target: Tumor necrosis factor ligand superfamily member 11/11A (Mus musculus) (UniProt O35235+O35305); assay: Inhibition of RANKL/RANK protein-protein interaction in mouse RAW264.7 cells assessed as reduction in RANKL-stimulated NF-kB signaling pathway activation by measuring decrease in IkBalpha phosphorylation after 2 hrs by immunoblot assay; type: cell-based
Sequence of Tumor necrosis factor ligand superfamily member 11/11A (Mus musculus) (O35235 139-316 limits assumed): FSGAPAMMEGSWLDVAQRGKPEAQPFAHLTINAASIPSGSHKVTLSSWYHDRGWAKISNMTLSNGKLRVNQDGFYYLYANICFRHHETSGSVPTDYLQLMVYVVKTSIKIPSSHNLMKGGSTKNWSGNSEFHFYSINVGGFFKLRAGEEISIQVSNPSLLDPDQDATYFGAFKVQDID
Sequence of Tumor necrosis factor ligand superfamily member 11/11A (Mus musculus) (O35305 31-625 partner limits assumed): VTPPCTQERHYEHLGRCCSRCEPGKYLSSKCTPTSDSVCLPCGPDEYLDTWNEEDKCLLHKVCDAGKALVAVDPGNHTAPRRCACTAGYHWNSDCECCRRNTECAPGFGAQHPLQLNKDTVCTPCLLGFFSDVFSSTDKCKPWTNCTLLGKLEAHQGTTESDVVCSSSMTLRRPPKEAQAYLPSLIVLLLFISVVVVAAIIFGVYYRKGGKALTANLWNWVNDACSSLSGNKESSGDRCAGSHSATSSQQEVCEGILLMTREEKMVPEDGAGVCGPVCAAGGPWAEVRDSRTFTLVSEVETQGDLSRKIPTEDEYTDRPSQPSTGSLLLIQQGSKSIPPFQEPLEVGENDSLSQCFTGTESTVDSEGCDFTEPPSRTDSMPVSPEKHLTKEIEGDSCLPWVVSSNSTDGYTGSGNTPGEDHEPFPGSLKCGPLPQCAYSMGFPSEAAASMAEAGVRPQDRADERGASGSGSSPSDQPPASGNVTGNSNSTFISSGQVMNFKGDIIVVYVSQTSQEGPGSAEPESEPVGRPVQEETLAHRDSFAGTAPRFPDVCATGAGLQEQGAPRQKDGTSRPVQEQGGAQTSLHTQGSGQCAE
Method in brief: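 RAW264.7 cells (1×10^5/well) cultured 12 h, pretreated with or without peptide for 2 h, then stimulated with 300 ng/mL sRANKL for the indicated periods. Lysates (20 µg) run on SDS-PAGE and blotted for phospho-IκBα, IκBα and ERK2; ECL detection.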

[19] = test system: Mus musculus; assay: Inhibition of osteoclastogenesis in ovariectomized C57BL/6 mouse assessed as decrease in serum CTX-1 level at 20 mg/kg/day, ip after 6 weeks by ELISA; type: functional, organism-based; method in brief: as §5

Compound | Kd [1] [µM] | remaining at 8 h [2] [%] | Kapp [3] [s⁻¹] | Kapp [4] [M⁻¹ s⁻¹] | Activity [5] | inhibition at 30 µM [6] [%] | inhibition [7] | Activity [8] | inhibition [9] | inhibition [10] | inhibition [11] | inhibition [12] | inhibition [13] | IC50 [13] [µM] | inhibition [14] | inhibition [15] | inhibition [16] | inhibition [17] | inhibition [18] | inhibition [19]
CC[C@H](C)[C@@H]1NC(=O)[C@H](CCC(=O)O)NC(=O)[C@H](CC(C)C)NC(=O)[C@H](Cc2ccc(O)cc2)NC(=O)[C@H](CCCNC(=N)N)NC(=O)CNC(=O)[C@H](CCC(=O)O)NC(=O)[C@H](CCCCN)NC(=O)[C@@H](NC(C)=O)CSSC[C@@H](C(=O)N[C@@H](CC(C)C)C(N)=O)NC(=O)[C@H](Cc2ccccc2)NC(=O)[C@H](CCC(=O)O)NC1=O (Ac-CKEGRYLEIEFCL-NH2; disulfide 1-12) | 30.9 | 38.5 | 0.0065 | 212 | Non-Toxic | 24.4 | – | – | – | – | – | – | – | – | – | – | – | – | – | –
CC[C@H](C)[C@@H]1NC(=O)[C@H](CCC(=O)O)NC(=O)[C@H](CC(C)C)NC(=O)[C@H](Cc2ccc(O)cc2)NC(=O)[C@H](CCCNC(=N)N)NC(=O)CNC(=O)[C@H](CCC(=O)O)NC(=O)[C@H](CCCCN)NC(=O)[C@@H](NC(=O)[C@H](CC(=O)N[C@@H]2O[C@H](CO)[C@@H](O)[C@H](O)[C@H]2NC(C)=O)NC(C)=O)CSSC[C@@H](C(=O)N[C@@H](CC(C)C)C(N)=O)NC(=O)[C@H](Cc2ccccc2)NC(=O)[C@H](CCC(=O)O)NC1=O (Ac-D(NH(β-GlcNAc))CKEGRYLEIEFCL-NH2; disulfide 2-13) | 4.54 | > 60.7 | 0.0027 | 609 | Non-Toxic | 58.2 | Active | Dose-dependent effect | Active | Active | Active | Active | Dose-dependent effect | 28.5 | Active | Active | Active | Active | Active | Active
CC[C@H](C)[C@@H]1NC(=O)[C@H](CCC(=O)O)NC(=O)[C@H](CC(C)C)NC(=O)[C@H](Cc2ccc(O)cc2)NC(=O)[C@H](CCCNC(=N)N)NC(=O)CNC(=O)[C@H](CCC(=O)O)NC(=O)[C@H](CCCCN)NC(=O)[C@@H](NC(C)=O)Cc2cn(nn2)C[C@@H](C(=O)N[C@@H](CC(C)C)C(N)=O)NC(=O)[C@H](Cc2ccccc2)NC(=O)[C@H](CCC(=O)O)NC1=O (Ac-[Pra]KEGRYLEIEF[Dap(N3)]L-NH2; triazole 1-12) | – | – | – | – | Non-Toxic | 42.1 | – | – | – | – | – | – | – | – | – | – | – | – | – | –
CC[C@H](C)[C@@H]1NC(=O)[C@H](CCC(=O)O)NC(=O)[C@H](CC(C)C)NC(=O)[C@H](Cc2ccc(O)cc2)NC(=O)[C@H](CCCNC(=N)N)NC(=O)CNC(=O)[C@H](CCC(=O)O)NC(=O)[C@H](CCCCN)NC(=O)[C@@H](NC(C)=O)C[Se][Se]C[C@@H](C(=O)N[C@@H](CC(C)C)C(N)=O)NC(=O)[C@H](Cc2ccccc2)NC(=O)[C@H](CCC(=O)O)NC1=O (Ac-[Sec]KEGRYLEIEF[Sec]L-NH2; diselenide 1-12) | – | – | – | – | Non-Toxic | 40.6 | – | – | – | – | – | – | – | – | – | – | – | – | – | –
CC[C@H](C)[C@H](NC(=O)[C@H](CC(C)C)NC(=O)[C@H](Cc1ccc(O)cc1)NC(=O)[C@@H]1CSSC[C@H](NC(=O)[C@@H](N)Cc2ccc(O)cc2)C(=O)N[C@@H](CCC(=O)O)C(=O)N[C@@H]([C@@H](C)CC)C(=O)N[C@@H](CCC(=O)O)C(=O)N[C@@H](Cc2ccccc2)C(=O)N1)C(=O)N[C@@H](CCCNC(=N)N)C(=O)O (H-YCEIEFCYLIR-OH; disulfide 2-7) | 2.75 | – | 0.0013 | 496 | – | 55.6 | – | – | – | – | – | – | – | 25.3 | – | – | – | – | – | –
